Converted amounts (≈) assume the structure as drawn.
Tests used:
[1] = tested on: Aspergillus niger; assay: Antifungal activity against Aspergillus niger at 100 ug/disc after 24 hrs by disc diffusion method; format: functional; conditions: read-out: DIZ
Outline: (§1)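 Paper disc diffusion on autoclaved Mueller-Hinton agar poured 5 mm deep. Agar was swab-inoculated with 10⁵ CFU/mL suspension (0.5 McFarland). Discs 6.25 mm across were soaked in compound solution in DMSO (3.12–100 µg/mL) and plates incubated 24 h at (37 ± 1) °C. Read-out was inhibition zone (mm). DMSO control disc; ciprofloxacin or ketoconazole reference, 100 µg/disc. Mean of three independent experiments.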

[2] = tested on: Candida albicans; assay: Antifungal activity against Candida albicans at 100 ug/disc after 24 hrs by disc diffusion method; format: functional; conditions: read-out: DIZ; outline: as §1
[3] = tested on: Shigella flexneri; assay: Antibacterial activity against Shigella flexneri after 24 hrs by agar streak dilution method; format: functional
Outline: (§2)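 MIC by agar streak dilution. Graded amounts of DMSO stock (100 μg/mL) were mixed into molten sterile nutrient agar and poured 4–5 mm deep. Serial concentrations spanned 3.12–100 µg/mL. Plates were inoculated with about 10⁵ CFU/mL of bacterial suspension and incubated at (37 ± 1) °C for 24 h. Each value is the mean of three independent experiments.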

[4] = tested on: Shigella flexneri; assay: Antibacterial activity against Shigella flexneri at 100 ug/disc after 24 hrs by disc diffusion method; format: functional; conditions: read-out: DIZ; outline: as §1
[5] = tested on: Pseudomonas aeruginosa; assay: Antibacterial activity against Pseudomonas aeruginosa at 100 ug/disc after 24 hrs by disc diffusion method; format: functional; conditions: read-out: DIZ; outline: as §1
[6] = tested on: Proteus vulgaris; assay: Antibacterial activity against Proteus vulgaris after 24 hrs by agar streak dilution method; format: functional; outline: as §2
[7] = tested on: Candida albicans; assay: Antifungal activity against Candida albicans after 48 hrs by agar streak dilution method; format: functional
Outline: (§3)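 Fungal MIC by agar streak dilution on Sabouraud dextrose agar, poured 4–5 mm deep. Compound from a DMSO stock (100 μg/mL) was incorporated at serial concentrations of 3.12–100 µg/mL. Plates were inoculated with about 10⁵ CFU/mL of suspension and incubated at (37 ± 1) °C for 48 h. Each value is the mean of three independent experiments.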

[8] = tested on: Staphylococcus aureus; assay: Antibacterial activity against Staphylococcus aureus after 24 hrs by agar streak dilution method; format: functional; outline: as §2
[9] = tested on: Escherichia coli; assay: Antibacterial activity against Escherichia coli at 100 ug/disc after 24 hrs by disc diffusion method; format: functional; conditions: read-out: DIZ; outline: as §1
[10] = tested on: Salmonella typhi; assay: Antibacterial activity against Salmonella Typhi after 24 hrs by agar streak dilution method; format: functional, Salmonella enterica subsp. enterica serovar Typhi; conditions: Salmonella enterica
Outline: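 Agar streak dilution: DMSO stock (100 µg/mL) graded into molten sterile nutrient agar, poured 4–5 mm deep and solidified. Plates carry serial dilutions spanning 3.12–100 µg/mL. Applied ~10⁵ CFU/mL suspension, then incubated 24 h at (37 ± 1) °C. MIC read as the lowest inhibitory concentration; each value is the mean of three independent experiments.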

[11] = tested on: Escherichia coli; assay: Antibacterial activity against Escherichia coli after 24 hrs by agar streak dilution method; format: functional; outline: as §2
[12] = tested on: Aspergillus niger; assay: Antifungal activity against Aspergillus niger after 48 hrs by agar streak dilution method; format: functional; outline: as §3
[13] = tested on: Aspergillus fumigatus; assay: Antifungal activity against Aspergillus fumigatus at 100 ug/disc after 24 hrs by disc diffusion method; format: functional; conditions: read-out: DIZ; outline: as §1
[14] = tested on: Aspergillus fumigatus; assay: Antifungal activity against Aspergillus fumigatus after 48 hrs by agar streak dilution method; format: functional; outline: as §3
[15] = tested on: Pseudomonas aeruginosa; assay: Antibacterial activity against Pseudomonas aeruginosa […] after 24 hrs by agar streak dilution method; format: functional
[16] = tested on: Aspergillus clavatus; assay: Antifungal activity against Aspergillus clavatus at 100 ug/disc after 24 hrs by disc diffusion method; format: functional; conditions: read-out: DIZ; outline: as §1
[17] = tested on: Staphylococcus aureus; assay: Antibacterial activity against Staphylococcus aureus at 100 ug/disc after 24 hrs by disc diffusion method; format: functional; conditions: read-out: DIZ; outline: as §1
[18] = tested on: Bacillus cereus; assay: Antibacterial activity against Bacillus cereus after 24 hrs by agar streak dilution method; format: functional; outline: as §2
[19] = tested on: Proteus vulgaris; assay: Antibacterial activity against Proteus vulgaris at 100 ug/disc after 24 hrs by disc diffusion method; format: functional; conditions: read-out: DIZ; outline: as §1
[20] = tested on: Aspergillus clavatus; assay: Antifungal activity against Aspergillus clavatus after 48 hrs by agar streak dilution method; format: functional; outline: as §3
[21] = tested on: Klebsiella pneumoniae; assay: Antibacterial activity against Klebsiella pneumoniae at 100 ug/disc after 24 hrs by disc diffusion method; format: functional; conditions: read-out: DIZ; outline: as §1
[22] = tested on: Klebsiella pneumoniae; assay: Antibacterial activity against Klebsiella pneumoniae […] after 24 hrs by agar streak dilution method; format: functional
[23] = tested on: Salmonella typhi; assay: Antibacterial activity against Salmonella Typhi at 100 ug/disc after 24 hrs by disc diffusion method; format: functional, Salmonella enterica subsp. enterica serovar Typhi; conditions: Salmonella enterica, read-out: DIZ
Outline: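 Paper disc diffusion on Mueller-Hinton agar poured 5 mm deep; 10⁵ CFU/mL suspension (0.5 McFarland) swabbed over surface. 6.25 mm filter paper discs soaked in compound in DMSO, incubated 24 h at (37 ± 1) °C; inhibition zone diameter in mm. DMSO disc as blank; ciprofloxacin 100 µg/disc as reference. Mean of three independent experiments.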

[24] = tested on: Bacillus cereus; assay: Antibacterial activity against Bacillus cereus at 100 ug/disc after 24 hrs by disc diffusion method; format: functional; conditions: read-out: DIZ; outline: as §1

Structure (SMILES)	zone of inhibition at 100 µg/disc [1] [mm]	zone of inhibition at 100 µg/disc [2] [mm]	MIC [3] [µg/mL]	zone of inhibition at 100 µg/disc [4] [mm]	zone of inhibition at 100 µg/disc [5] [mm]	MIC [6] [µg/mL]	MIC [7] [µg/mL]	MIC [8] [µg/mL]	zone of inhibition at 100 µg/disc [9] [mm]	MIC [10] [µg/mL]	MIC [12] [µg/mL]	zone of inhibition at 100 µg/disc [13] [mm]	MIC [14] [µg/mL]	MIC [15] [µg/mL]	zone of inhibition at 100 µg/disc [16] [mm]	zone of inhibition at 100 µg/disc [17] [mm]	MIC [18] [µg/mL]	zone of inhibition at 100 µg/disc [19] [mm]	MIC [20] [µg/mL]	zone of inhibition at 100 µg/disc [21] [mm]	other results
CCN1CCN(CC2SC(c3ccc(F)cc3)N(c3ccc(Nc4nc(Oc5cc(=O)n(C)c6ccccc56)nc(N(C)C)n4)cc3)C2=O)CC1 (stereo not given)	26	25	25 (≈ 35.2 µM)	19	25	25 (≈ 35.2 µM)	25 (≈ 35.2 µM)	6.25 (≈ 8.8 µM)	28	6.25 (≈ 8.8 µM)	12.5 (≈ 17.6 µM)	28	12.5 (≈ 17.6 µM)	12.5 (≈ 17.6 µM)	25	27	6.25 (≈ 8.8 µM)	22	25 (≈ 35.2 µM)	25	MIC [11]: 6.25 µg/mL (≈ 8.8 µM); MIC [22]: 25 µg/mL (≈ 35.2 µM); zone of inhibition at 100 µg/disc [23]: 27 mm; zone of inhibition at 100 µg/disc [24]: 28 mm
CCN1CCN(CC2SC(c3cccc(F)c3)N(c3ccc(Nc4nc(Oc5cc(=O)n(C)c6ccccc56)nc(N(C)C)n4)cc3)C2=O)CC1 (stereo not given)	25	25	12.5 (≈ 17.6 µM)	25	20	50 (≈ 70.4 µM)	25 (≈ 35.2 µM)	12.5 (≈ 17.6 µM)	23	6.25 (≈ 8.8 µM)	12.5 (≈ 17.6 µM)	24	50 (≈ 70.4 µM)	50 (≈ 70.4 µM)	24	20	6.25 (≈ 8.8 µM)	19	50 (≈ 70.4 µM)	22	MIC [11]: 6.25 µg/mL (≈ 8.8 µM); MIC [22]: 25 µg/mL (≈ 35.2 µM); zone of inhibition at 100 µg/disc [23]: 24 mm; zone of inhibition at 100 µg/disc [24]: 23 mm
CCN1CCN(CC2SC(c3ccc(Cl)cc3)N(c3ccc(Nc4nc(Oc5cc(=O)n(C)c6ccccc56)nc(N(C)C)n4)cc3)C2=O)CC1 (stereo not given)	26	27	12.5 (≈ 17.2 µM)	26	23	25 (≈ 34.4 µM)	12.5 (≈ 17.2 µM)	6.25 (≈ 8.61 µM)	27	50 (≈ 68.8 µM)	25 (≈ 34.4 µM)	26	12.5 (≈ 17.2 µM)	50 (≈ 68.8 µM)	23	26	6.25 (≈ 8.61 µM)	25	12.5 (≈ 17.2 µM)	26	MIC [11]: 12.5 µg/mL (≈ 17.2 µM); MIC [22]: 6.25 µg/mL (≈ 8.61 µM); zone of inhibition at 100 µg/disc [23]: 20 mm; zone of inhibition at 100 µg/disc [24]: 28 mm
O=C(O)c1cn(C2CC2)c2cc(N3CCNCC3)c(F)cc2c1=O [CIPROFLOXACIN]			≤ 3	32	33	1 (≈ 3.02 µM)		1 (≈ 3.02 µM)	32	1 (≈ 3.02 µM)				1 (≈ 3.02 µM)		30	1 (≈ 3.02 µM)	31		33	MIC [22]: 1 µg/mL (≈ 3.02 µM); zone of inhibition at 100 µg/disc [23]: 30 mm; zone of inhibition at 100 µg/disc [24]: 31 mm
CC(=O)N1CCN(c2ccc(OCC3COC(Cn4ccnc4)(c4ccc(Cl)cc4Cl)O3)cc2)CC1 (stereo not given) [KETOCONAZOLE]	30	33					1 (≈ 1.88 µM)				≤ 3	29	1 (≈ 1.88 µM)		31				1 (≈ 1.88 µM)		

Reference: ChEMBL document CHEMBL1933017, “Synthesis and biological evaluation of some thiazolidinones as antimicrobial agents” (2012)
